Here are results for 20 compounds from ChEMBL document CHEMBL1153346, “Structure-activity study of pentamidine analogues as antiprotozoal agents” (J Med Chem, 2009).

One data set concerns Plasmodium falciparum. The experiment in a line: Antiprotozoal activity after 48 hrs against chloroquine-resistant Plasmodium falciparum K1 infected erythrocytes by [3H]hypoxanthine uptake. Type of data set: functional, organism-based. In a few lines:
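Erythrocytic stages in infected human red cells (hematocrit 1.25%, parasitemia 0.3%) in supplemented RPMI 1640 with Albumax II. Serial dilutions incubated at 37 °C in 93% N2/4% CO2/3% O2. [3H]-hypoxanthine (0.5 µCi/well) added at 48 h, then 24 h more. Incorporation counted by scintillation. IC50 from sigmoidal curves; two independent runs in duplicate.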

Data set [1] is described as follows: Selectivity index, ratio of IC50 for rat L6 cells to IC50 for Leishmania donovani MHOM/SD/62/1S-CL2D axenic amastigotes. Type of data set: toxicity, cell-based. As to conditions: read-out: Ratio IC50. In a few lines: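 Amastigotes: 6 × 10⁴ parasites/well with 2-fold dilutions, 72 h at 37 °C in 5% CO2. Growth read by tetrazolium CellTiter absorbance at 490 nm; IC50 from a four-parameter dose-response fit.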

Data set [2] can be described thus: Selectivity index, ratio of IC50 for rat L6 cells to IC50 for chloroquine-resistant Plasmodium falciparum K1. Type of data set: toxicity, cell-based. As to conditions: read-out: Ratio IC50. In a few lines:
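Ratio of L6 IC50 to K1 IC50. L6 cells: Alamar blue assay after 70 h, 37 °C. K1: [3H]-hypoxanthine incorporation in infected red cells over 48 + 24 h at 37 °C under low O2. IC50s from sigmoidal curves, two independent runs in duplicate.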

A short description of data set [3]: Selectivity index, ratio of IC50 for rat L6 cells to IC50 for Trypanosoma brucei rhodesiense STIB900 trypomastigotes. Particulars: read-out: Ratio IC50. Type of data set: toxicity, cell-based. In outline: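 Ratio of L6 IC50 to STIB900 IC50. L6 cells: 4000/well in RPMI 1640 with 10% FBS, 70 h at 37 °C. Bloodstream forms: 2000/well in supplemented MEM with 15% horse serum, 70 h at 37 °C. Both read by Alamar blue fluorescence; IC50s from sigmoidal curves, two independent runs in duplicate.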

For a further data set, the system named is Leishmania donovani. The experiment in a line: Antiprotozoal activity against Leishmania donovani MHOM/SD/62/1S-CL2D axenic amastigotes after 72 hrs. Type of data set: functional, organism-based. In outline:
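L. donovani axenic amastigotes, adapted from promastigotes and grown in amastigote medium at 37 °C. 6 × 10⁴ parasites per well with 2-fold compound dilutions (DMSO ≤1%), incubated 72 h at 37 °C in humidified 5% CO₂. Growth read by tetrazolium (CellTiter) absorbance at 490 nm. IC50 from a four-parameter dose-response fit. Average of duplicate determinations.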

The test system of data set [4] is Trypanosoma brucei rhodesiense. Briefly: Antiprotozoal activity against Trypanosoma brucei rhodesiense STIB900 trypomastigotes after 70 hrs by alamar blue assay. Type of data set: functional, organism-based. In outline:
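Bloodstream forms, 2000 per well, in MEM with Earle's salts plus 0.2 mM 2-mercaptoethanol, 1 mM pyruvate, 0.5 mM hypoxanthine and 15% heat-inactivated horse serum. Exposed to serial dilutions (DMSO ≤1%) for 70 h at 37 °C in 5% CO₂. Resazurin then added for a further 2-6 h. IC50 from sigmoidal curves; two independent runs in duplicate.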
Background: The colour change of resazurin is a common sign of viable cells or microbes.

The subject of a further data set is L6. Briefly: Cytotoxicity against rat L6 cells after 70 hrs by alamar blue assay. Type of data set: cell-based. As to conditions: L6, 70 h. In a few lines: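 L6 rat myoblasts, 4000 per well, in RPMI 1640 with 2 mM L-glutamine, HEPES, NaHCO₃ and 10% FBS. Exposed to serial dilutions (DMSO ≤1%) for 70 h at 37 °C in humidified 5% CO₂. Resazurin then added for 2-3 h; fluorescence read at ex 536/em 588 nm. IC50 from sigmoidal curves; two independent runs in duplicate.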

For data set [5], the system named is Trypanosoma brucei rhodesiense. Briefly: Antitrypanosomal activity against Trypanosoma brucei rhodesiense STIB900 trypomastigotes infected in NMRI mouse assessed as mouse survival at 10 mg/kg, ip administered from day 3 to day 6 postinfection. Type of data set: functional. As to conditions: route intraperitoneal. In a few lines:
(§1)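 STIB900 acute mouse model. Dosing was intraperitoneal, daily for four days, in DMSO diluted with water to 10% final DMSO. An infected untreated control group was kept. Tail blood was checked for parasitemia to day 60, and deaths were recorded to give mean survival days. Mice surviving and aparasitemic at day 60 counted as cured.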

The subject of data set [6] is Trypanosoma brucei rhodesiense. Briefly: Antitrypanosomal activity against Trypanosoma brucei rhodesiense STIB900 trypomastigotes infected in NMRI mouse assessed as mouse survival at 20 mg/kg, ip administered from day 3 to day 6 postinfection. As to conditions: route intraperitoneal. Type of data set: functional. In outline: as §1
Data set [7] relates to Trypanosoma brucei rhodesiense. Briefly: Antitrypanosomal activity against Trypanosoma brucei rhodesiense STIB900 trypomastigotes infected in NMRI mouse assessed as mouse survival at 5 mg/kg, ip administered from day 3 to day 6 postinfection. As to conditions: route intraperitoneal. Type of data set: functional. In a few lines: as §1

A word on the IC50: it is the point on the concentration scale where inhibition reaches its midpoint. `CC(C)NC(=N)c1ccc(OCCCOc2ccc(C(=N)NC(C)C)cc2)cc1.Cl.Cl`: the IC50 in the data set on Plasmodium falciparum was 25 nM; in the data set on Leishmania donovani, 7110 nM; in data set [4], 93 nM; with L6, more than 192000 nM. Also, the selectivity ratio in [1] was more than 27; in data set [2], more than 7680; in [3], more than 2060. Further, the Survival in data set [5] was more than 38.5 days.

With `Cl.Cl.N=C(N)c1cccc(OCCCOc2cccc(C(=N)N)c2)c1`, the IC50 worked out at 17 nM in the data set with Plasmodium falciparum, 6070 nM with Leishmania donovani, 52 nM in [4] and 16200 nM in the data set with L6. In addition, the values for the selectivity ratio in [1], in data set [2] and in data set [3] were 3, 953 and 312, respectively. Besides, the Survival in data set [5] is more than 40 days; in data set [6], more than 32.8 days.

Regarding `Cl.N=C(N)c1ccc(OCCCCCOc2ccc(C(=N)N)cc2)cc1` [PENTAMIDINE HYDROCHLORIDE], the IC50 in the data set with Plasmodium falciparum was determined as 14 nM; in [4], 7 nM. In addition, the Survival in data set [5] is more than 43.5 days; in data set [6] it was more than 44.3 days.

Regarding `Cl.Cl.N=C(N)c1ccc(OCCCOc2ccc(C3=NCCN3)cc2)cc1`, the IC50 in the data set with Plasmodium falciparum was 18 nM; in the data set with Leishmania donovani it was 2980 nM; in [4], 18 nM; with L6, 71600 nM. Moreover, the results for the selectivity ratio in data set [1], in data set [2] and in [3] were 24, 3980 and 3980, respectively. Further, in [5], the Survival is more than 26.8 days.

Consider `Cl.Cl.N=C(N)c1ccc(OCCCCCOc2ccc(C(=N)N)c(F)c2)cc1F`, for which the IC50 with Plasmodium falciparum came out at 15 nM; in the data set with Leishmania donovani, 1880 nM; in [4], 13 nM; in the data set with L6 it was 6900 nM. Also, the selectivity ratio in data set [1] was determined as 4; in data set [2] it was 460; in data set [3] it was 531. Besides, the Survival in [5] was more than 33 days.

Take `N=C(N)c1ccc(OCCCCCOc2ccc(C(=N)N)cc2[N+](=O)[O-])c([N+](=O)[O-])c1`: the IC50 amounted to 24 nM in the data set with Plasmodium falciparum, 11400 nM in the data set with Leishmania donovani, 98 nM in [4] and 37300 nM in the data set on L6. Further, the selectivity ratio in data set [1] turned out to be 3; in [2] it was 1550; in [3], 381.

`N=C(N)c1ccc(OCCCCCOc2ccc(/C(N)=N\O)cc2)cc1`: the IC50 in the data set with Plasmodium falciparum came to 234 nM; with Leishmania donovani it was 55600 nM; in data set [4] it was 289 nM; with L6, 11600 nM. Moreover, the values for the selectivity ratio in [1], in [2] and in data set [3] were less than 1, 50 and 40, respectively.

On to `CC(C)NC(=N)c1ccc(OCCCCCOc2ccc(C(=N)NC(C)C)cc2)cc1.Cl.Cl`, for which the IC50 in the data set with Plasmodium falciparum was 3 nM; in the data set on Leishmania donovani, 17800 nM; in data set [4], 27 nM; in the data set on L6, 150000 nM. The selectivity ratio stood at 8 in data set [1], 50000 in data set [2] and 5560 in data set [3]. The Survival in data set [7] is more than 41.3 days.

Consider `CC(C)NC(=N)c1ccc(OCCCCCOc2ccc(C(=N)NC(C)C)c(F)c2)cc1F`, for which the IC50 in the data set on Plasmodium falciparum stood at 7 nM; in the data set on Leishmania donovani it was 15000 nM; in [4] it was 259 nM; in the data set with L6, 131000 nM. In addition, the selectivity ratio came out at 9 in data set [1], 18700 in data set [2] and 506 in data set [3].

On to `CCOC(=O)c1cc(C(=N)N)ccc1OCCCCCOc1ccc(C(=N)N)cc1C(N)=O`, for which the IC50 in the data set with Plasmodium falciparum is 14 nM; with Leishmania donovani, 52100 nM; in data set [4] it was 11 nM; with L6, more than 165000 nM. Further, the figures for the selectivity ratio in data set [1], in data set [2] and in data set [3] were more than 3, more than 11800 and more than 15000, respectively.

For the compound `Cl.N=C(N)c1ccc(NCCCCCNc2ccc(C(=N)N)cc2)cc1`, the IC50 was 6 nM in the data set on Plasmodium falciparum, 502 nM in the data set on Leishmania donovani, less than 1 nM in [4] and 950 nM with L6. The figures for the selectivity ratio in data set [1], in data set [2] and in [3] were 2, 158 and more than 950, respectively. Besides, the Survival in [7] was more than 29.3 days.

With `Cl.Cl.N=C(N)c1cccc(OCCCCCCOc2cccc(C(=N)N)c2)c1`, the concentration for half-maximal inhibition (IC50) is 13 nM in the data set on Plasmodium falciparum, 2380 nM with Leishmania donovani, 75 nM in data set [4] and 17100 nM with L6. The selectivity ratio was 7 in data set [1], 1320 in data set [2] and 228 in data set [3]. Moreover, the Survival in [6] was more than 36 days.

In the case of `CC(C)NC(=N)c1cccc(OCCCCCCOc2cccc(C(=N)NC(C)C)c2)c1`, the IC50 in the data set on Plasmodium falciparum amounted to 6 nM; in the data set on Leishmania donovani it was 11600 nM; in [4], 258 nM; in the data set with L6, 107000 nM. The selectivity ratio turned out to be 9 in [1], 17800 in [2] and 415 in data set [3].

As for `Oc1cc(OCCCCCOc2ccc(C3=NCCN3)c(O)c2)ccc1C1=NCCN1`, the IC50 in the data set on Plasmodium falciparum was 98 nM; in the data set on Leishmania donovani, more than 100000 nM; in [4], 3700 nM; in the data set with L6, more than 169000 nM. Besides, the figures for the selectivity ratio in data set [1], in data set [2] and in data set [3] were 2, more than 1720 and more than 46, respectively.

On to `N=C(N)c1ccc(S(=O)(=O)CCCCCS(=O)(=O)c2ccc(C(=N)N)cc2)cc1`, for which the IC50 was 98 nM with Plasmodium falciparum, more than 100000 nM with Leishmania donovani, 28100 nM in data set [4] and more than 174000 nM with L6. Further, the values for the selectivity ratio in data set [1], in data set [2] and in data set [3] were 2, more than 1780 and more than 6, respectively.

`Cl.Cl.N=C(N)c1ccc(OCCCCCCOc2ccc(C(=N)N)cc2)cc1`: the IC50 is 15 nM with Plasmodium falciparum, 1970 nM with Leishmania donovani, 36 nM in data set [4] and 10500 nM with L6. Also, the selectivity ratio in [1] is 5; in [2], 700; in data set [3], 292. Further, the Survival in data set [7] was more than 44.3 days; in [6] it was more than 51.8 days.

For the compound `N=C(N)c1ccc(OCCCCOc2ccc(C(=N)N)cc2[N+](=O)[O-])c([N+](=O)[O-])c1`, the half-maximal inhibitory concentration (IC50) came out at 18 nM in the data set with Plasmodium falciparum, 15100 nM in the data set on Leishmania donovani, 181 nM in [4] and 42800 nM in the data set on L6. Further, the results for the selectivity ratio in data set [1], in data set [2] and in data set [3] were 3, 2380 and 236, respectively.

As for `CC(C)NC(=N)c1cccc(OCCCOc2cccc(C(=N)NC(C)C)c2)c1`, the IC50 was 18 nM with Plasmodium falciparum, 16200 nM in the data set with Leishmania donovani, 543 nM in data set [4] and more than 183000 nM in the data set on L6. Moreover, the figures for the selectivity ratio in [1], in data set [2] and in [3] were more than 11, more than 10200 and more than 337, respectively.

Regarding `Cl.Cl.N=C(N)c1ccc(OCCCOc2ccc(C(=N)N)cc2N)c(N)c1`, the IC50 was 27 nM in the data set with Plasmodium falciparum, 156 nM in data set [4] and 68700 nM with L6. Besides, the selectivity ratio in [2] came out at 2540; in data set [3] it was 440. Also, the Survival in data set [6] was more than 40 days.

On to `N=C(N)c1ccc(OCCCCCOc2ccc(N)cc2)cc1`, for which the IC50 was 2240 nM in the data set on Plasmodium falciparum, more than 100000 nM in the data set with Leishmania donovani, 1310 nM in data set [4] and 120000 nM in the data set on L6. The figures for the selectivity ratio in data set [1], in [2] and in data set [3] were 1, 54 and 91, respectively.
